The source of these data is ChEMBL document CHEMBL3259591, “Three new cembranoid-type diterpenes from Red Sea soft coral Sarcophyton glaucum: isolation and antiproliferative activity against HepG2 cells” (Eur J Med Chem, 2014).

Structures are written as SMILES.

Series [1] relates to HepG2. Nature of the series: Cytotoxicity against human HepG2 cells after 96 hrs by […]. In kind it is functional, cell-based. Conditions: HepG2, 96 h. The procedure, abridged: (§1)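 Cells seeded at 10 × 10^3/well and held 24 h at 37 °C, 5% CO2. Serum-free RPMI-1640 then added with sample at final 1000, 500, 200, 100, 50, 20, 10 µg/mL (DMSO ≤1% v/v). Incubated 96 h, then rinsed and fixed in 3.7% formaldehyde in saline for ≥20 min. IC50 taken as 50% loss of monolayer, from a straight-line fit of dose-response data.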

In another series the test system is MCF7. Kind of series: Cytotoxicity against human MCF7 cells after 96 hrs by […]. The following applies: MCF7, 96 h. It is filed as functional, cell-based. Summed up:
as §1

The next series has as its system A549. Kind of series: Cytotoxicity against human A549 cells after 96 hrs by […]. In kind it is functional, cell-based. Conditions: A549, 96 h. Summed up: as §1
Series [2] deals with PC-3. Kind of series: Cytotoxicity against human PC3 cells after 96 hrs […]. The following applies: PC-3, 96 h. It is filed as functional, cell-based. Summed up: as §1
The subject of a further series is Vero. Nature of the series: Cytotoxicity against african green monkey Vero cells after 96 hrs […]. In kind it is cell-based. The following applies: chlorocebus sabaeus. Summed up: as §1
For series [3], the system named is PC-3. Nature of the series: Cell cycle arrest in human PC3 cells assessed as reduction in cells at S-phase after 24 hrs by flow cytometry (reference value: 32.12 +/- 0.9%). In kind it is functional. More on the design: scale not given: the % may be the effect or the level left. A general note: A flow cytometer gives signals particle by particle.
Series [4] deals with PC-3. Kind of series: Cell cycle arrest in human PC3 cells assessed as increase in cells at G0/G1-phase after 24 hrs by flow cytometry (reference value: 49.80 +/- 0.6%). It is filed as functional.
Series [5] relates to PC-3. Nature of the series: Induction of apoptosis in human PC3 cells assessed as increase in caspase-3 concentration by colorimetric assay relative to untreated control. In kind it is functional.
For series [6], the system named is PC-3. Nature of the series: Induction of apoptosis in human PC3 cells assessed as viable cells after 24 hrs using annexin V/propidium iodide double staining by flow cytometry (reference value: 99.60 %). In kind it is functional.
The subject of series [7] is PC-3. Nature of the series: Induction of apoptosis in human PC3 cells assessed as early apoptotic cells after 24 hrs using annexin V/propidium iodide double staining by flow cytometry (reference value: 0.00 %). In kind it is functional.
In series [8] the test system is PC-3. Kind of series: Induction of apoptosis in human PC3 cells assessed as late apoptotic cells after 24 hrs using annexin V/propidium iodide double staining by flow cytometry (reference value: 0.03 %). In kind it is functional.
Series [9] concerns PC-3. Nature of the series: Induction of apoptosis in human PC3 cells assessed as necrotic cells after 24 hrs using annexin V/propidium iodide double staining by flow cytometry (reference value: 0.640.36 %). In kind it is functional.
The subject of series [10] is HepG2. Nature of the series: Cell cycle arrest in human HepG2 cells assessed as increase in cells at G0/G1-phase after 24 hrs by flow cytometry (reference value: 44.74 +/- 0.6%). It is filed as functional.
Series [11] concerns HepG2. Kind of series: Cell cycle arrest in human HepG2 cells assessed as reduction in cells at S-phase after 24 hrs by flow cytometry (reference value: 43.65 +/- 1.1%). In kind it is functional. More on the design: scale not given: the % may be the effect or the level left.
For series [12], the system named is HepG2. Nature of the series: Induction of apoptosis in human HepG2 cells assessed as increase in caspase-3 concentration by colorimetric assay relative to untreated control. In kind it is functional.
The subject of series [13] is HepG2. Kind of series: Induction of apoptosis in human HepG2 cells assessed as viable cells after 24 hrs using annexin V/propidium iodide double staining by flow cytometry (reference value: 99.35 %). It is filed as functional.
Series [14] concerns HepG2. Nature of the series: Induction of apoptosis in human HepG2 cells assessed as early apoptotic cells after 24 hrs using annexin V/propidium iodide double staining by flow cytometry (reference value: 0.00 %). It is filed as functional.
Series [15] has as its system HepG2. Kind of series: Induction of apoptosis in human HepG2 cells assessed as late apoptotic cells after 24 hrs using annexin V/propidium iodide double staining by flow cytometry (reference value: 0.01 %). In kind it is functional.
For series [16], the system named is HepG2. Nature of the series: Induction of apoptosis in human HepG2 cells assessed as necrotic cells after 24 hrs using annexin V/propidium iodide double staining by flow cytometry (reference value: 0.64 %). It is filed as functional.

A word on the IC50: it is the concentration at which inhibition is half-maximal. Take `C=C1CC[C@@H]2[C@H]([C@@H]3[C@H](C)CC[C@H]13)C2(C)C`: the IC50 in the series on HepG2 [1] came out at 20 µM; in the series with MCF7 it was 20 µM; in the series on A549, 98.4 µM; in the series with PC-3 [2] it was 9.3 µM. The Activity entry is “Non-toxic” in the series on Vero; 23.29% in the series on PC-3 [3]; 64.83% in the series with PC-3 [4]; 91.85% with PC-3 [6]; 1.63% with PC-3 [7]; 2.18% in the series on PC-3 [8]. Besides, the Activity with PC-3 [9] stood at 4.34%. Also, in the series with PC-3 [5], the “fold change (FC)” value is reported as 2.1.
As to `C/C1=C/C2OC(C)(CCCC/C(C)=C\CC1)C(O)C2C(C)C` (stereo not drawn), the values for the IC50 with HepG2 [1], in the series on A549 and with PC-3 [2] were 20 µM, 197 µM and 31.5 µM, respectively. Also, the Activity entry in the series on Vero is given as “Non-toxic”; with HepG2 [10], 53.57%; in the series with HepG2 [11], 8.33%; in the series with HepG2 [13] it was 93.61%; in the series on HepG2 [14], 1.22%; with HepG2 [15], 2.18%. Further, in the series with HepG2 [16], the Activity is reported as 2.99%. Moreover, in the series with HepG2 [12], the “fold change (FC)” value is listed as 2.6.
For `CC1=C2CC[C@@H]3O[C@]3(C)CC/C(C)=C/CC/C(C)=C/[C@@H]2OC1=O`, the IC50 is 94 µM in the series with HepG2 [1], 25 µM in the series with MCF7, 73.8 µM in the series with A549 and 216 µM in the series with PC-3 [2]. Moreover, the Activity result with Vero is listed as “Non-toxic”.
For `CC1=C2CC[C@H]3O[C@]3(C)CC/C(C)=C\CC/C(C)=C/[C@H]2OC1=O`, the IC50 in the series on HepG2 [1] is 20 µM; in the series on MCF7, 29 µM; in the series with A549, 201 µM; with PC-3 [2], 112 µM. Also, the Activity result with Vero is reported as “Non-toxic”; in the series with HepG2 [10], 51.9%; with HepG2 [11], 7.11%; in the series on HepG2 [13], 93.93%; with HepG2 [14], 1.23%; in the series with HepG2 [15], 1.76%. Also, the Activity in the series with HepG2 [16] was 3.08%. The “fold change (FC)” value in the series on HepG2 [12] is 2.
Consider `COc1cccc2c1C(=O)c1c(O)c3c(c(O)c1C2=O)C[C@@](O)(C(=O)CO)C[C@@H]3O[C@H]1C[C@H](N)[C@H](O)[C@H](C)O1` [DOXORUBICIN], for which the IC50 was 0.48 µM with HepG2 [1] and 0.5 µM in the series with PC-3 [2]. Besides, the Activity entry in the series with Vero was “Non-toxic”.
